ChEMBL document CHEMBL4354800, “Amphiphilic nebramine-based hybrids Rescue legacy antibiotics from intrinsic resistance in multidrug-resistant Gram-negative bacilli” (Eur J Med Chem, 2019)
The source made the active and inactive calls. The calls are words filed in the database; no cut-off is given here.

Tests used:
Pseudomonas aeruginosa [1] = assay: Increase in tetracycline uptake in Pseudomonas aeruginosa PAO1 membrane at 25 uM measured every 1 min for 30 mins by fluorescence based assay; format: organism-based; conditions: Bacterial membrane
How it was run: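 P. aeruginosa PAO1 was grown to OD600 0.6, washed, and resuspended in ¼ volume of 10 mM HEPES, pH 7.2. Cells received varying compound concentrations together with fixed tetracycline. Fluorescence (ex 405 nm, em 535 nm) was recorded every 1 min for 30 min at room temperature. Experiments were done in triplicate and averages reported.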

Pseudomonas aeruginosa [2] = assay: Antimicrobial activity against XDR Pseudomonas aeruginosa PA264 infected in Galleria mellonella larvae assessed as survival rate at 25 mg/kg administered 2 hrs post-inoculation measured after 24 hrs relative to control; format: functional, organism-based
Pseudomonas aeruginosa [3] = assay: Disruption of proton gradient in Pseudomonas aeruginosa PAO1 membrane assessed as inhibition of tetracycline uptake at 25 uM measured every 1 min for 30 mins by fluorescence based assay; format: organism-based; conditions: Bacterial membrane
[4] = Toxicity in Galleria mellonella larvae assessed as tolerability by measuring larvae deaths at 75 mg/kg incubated for 96 hrs relative to control; format: organism-based; conditions: in vivo
[5] = Toxicity in Galleria mellonella larvae assessed as tolerability by measuring larvae deaths at 100 mg/kg incubated for 96 hrs relative to control; format: organism-based; conditions: in vivo

Molecule: COLISTIN [listing 1 of 2 here]
- Activity (Pseudomonas aeruginosa [1]): Active
- Survival (Pseudomonas aeruginosa [2]): 0%

Molecule: N#CC(C#N)=NNc1cccc(Cl)c1
- inhibition (Pseudomonas aeruginosa [3]): Active

Molecule: COLISTIN [listing 2 of 2 here]
- Activity [4]: 70%
- Activity [5]: 90%
